Molecules are shown by their SMILES. Calls of active or inactive are those of the source. The rule behind the calls is not given here. Some results are limits rather than exact numbers.

Experiment [1] has as its target T1, Polyunsaturated fatty acid lipoxygenase ALOX15 (Homo sapiens, UniProt P16050).
T1 sequence (P16050 whole entry): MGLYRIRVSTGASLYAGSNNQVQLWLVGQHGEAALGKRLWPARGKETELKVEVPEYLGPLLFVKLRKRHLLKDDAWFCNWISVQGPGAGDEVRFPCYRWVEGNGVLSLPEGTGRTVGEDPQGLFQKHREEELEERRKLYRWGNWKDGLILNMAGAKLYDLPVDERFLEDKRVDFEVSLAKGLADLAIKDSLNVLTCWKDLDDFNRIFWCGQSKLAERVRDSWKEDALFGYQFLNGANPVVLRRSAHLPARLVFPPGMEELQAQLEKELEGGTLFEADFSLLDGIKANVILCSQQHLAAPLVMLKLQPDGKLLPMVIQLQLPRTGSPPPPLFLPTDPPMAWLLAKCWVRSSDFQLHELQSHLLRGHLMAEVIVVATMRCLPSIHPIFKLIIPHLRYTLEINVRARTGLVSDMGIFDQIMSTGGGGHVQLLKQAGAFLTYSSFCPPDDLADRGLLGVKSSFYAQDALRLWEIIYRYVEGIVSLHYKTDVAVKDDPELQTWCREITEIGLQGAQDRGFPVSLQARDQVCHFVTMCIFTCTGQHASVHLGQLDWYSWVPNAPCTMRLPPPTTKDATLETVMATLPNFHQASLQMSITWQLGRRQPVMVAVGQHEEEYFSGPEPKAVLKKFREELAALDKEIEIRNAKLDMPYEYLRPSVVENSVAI
The experiment is described as follows: Activation of wild-type His6-tagged human 15-LOX expressed in Escherichia coli Rosetta DE3 assessed as 15-HpETE formation pre-incubated for 1 min before arachidonic acid substrate addition by cell free assay.

Experiment [2] has as its target T2, Polyunsaturated fatty acid lipoxygenase ALOX15 (Homo sapiens) (UniProt P16050).
T2 sequence (whole entry): T1 sequence (P16050 whole entry)
The experiment is described as follows: Activation of 15-LOX in human whole blood assessed as increase in 15-HETE production at 100 uM pre-incubated for 20 mins before stimulation with LPS and A23187 for 120 mins by LC-MS/MS method. In kind it is tissue-based. Put shortly:
(§1)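 Human blood preincubated 20 min at 37 °C with DMSO vehicle or compound in DMSO. LPS added at 100 μg/mL for 24 h at 37 °C, then A23187 at 20 μg/mL final. Samples frozen in liquid nitrogen at time points, lysed by freeze–thaw, with PGB2 internal standard. Analysed by C18 LC-MRM MS, negative ion. Change = control-normalized concentration minus 1, ×100%; 120 min value from AUC.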

The target of experiment [3] is T3, Leukotriene A-4 hydrolase (Homo sapiens) (UniProt P09960).
T3 sequence (whole entry): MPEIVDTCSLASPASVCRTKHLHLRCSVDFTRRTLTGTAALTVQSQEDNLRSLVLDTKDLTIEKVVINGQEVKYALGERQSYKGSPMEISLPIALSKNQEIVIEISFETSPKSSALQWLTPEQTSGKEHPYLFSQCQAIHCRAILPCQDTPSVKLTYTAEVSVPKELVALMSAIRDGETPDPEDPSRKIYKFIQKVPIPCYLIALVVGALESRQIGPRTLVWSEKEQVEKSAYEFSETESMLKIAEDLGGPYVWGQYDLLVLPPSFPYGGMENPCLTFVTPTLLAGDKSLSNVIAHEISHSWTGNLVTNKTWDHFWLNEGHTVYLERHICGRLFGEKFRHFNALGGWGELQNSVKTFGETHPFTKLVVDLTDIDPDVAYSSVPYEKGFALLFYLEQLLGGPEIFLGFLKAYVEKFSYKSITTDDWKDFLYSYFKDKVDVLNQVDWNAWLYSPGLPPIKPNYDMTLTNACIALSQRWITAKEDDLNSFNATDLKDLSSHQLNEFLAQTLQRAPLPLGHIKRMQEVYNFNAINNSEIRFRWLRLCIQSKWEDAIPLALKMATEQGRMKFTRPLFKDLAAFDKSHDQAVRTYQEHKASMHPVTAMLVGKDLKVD
In words: Inhibition of LTA4H hydrolase activity (unknown origin) assessed as reduction in LTB4 formation at 100 uM by enzyme linked immunosorbent assay. In a few lines: (§2)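 LTA4H hydrolase activity read as LTB4 formation by ELISA. Compound handled as in the 15-LOX assay.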

In experiment [4] the target is T3, Leukotriene A-4 hydrolase (Homo sapiens). The experiment is described as follows: Activation of LTA4H hydrolase activity (unknown origin) assessed as LTB4 formation at 100 uM by enzyme linked immunosorbent assay. In a few lines: as §2
Experiment [5] addresses T4, Cytosolic phospholipase A2 (Homo sapiens) (UniProt P47712).
T4 sequence (whole entry): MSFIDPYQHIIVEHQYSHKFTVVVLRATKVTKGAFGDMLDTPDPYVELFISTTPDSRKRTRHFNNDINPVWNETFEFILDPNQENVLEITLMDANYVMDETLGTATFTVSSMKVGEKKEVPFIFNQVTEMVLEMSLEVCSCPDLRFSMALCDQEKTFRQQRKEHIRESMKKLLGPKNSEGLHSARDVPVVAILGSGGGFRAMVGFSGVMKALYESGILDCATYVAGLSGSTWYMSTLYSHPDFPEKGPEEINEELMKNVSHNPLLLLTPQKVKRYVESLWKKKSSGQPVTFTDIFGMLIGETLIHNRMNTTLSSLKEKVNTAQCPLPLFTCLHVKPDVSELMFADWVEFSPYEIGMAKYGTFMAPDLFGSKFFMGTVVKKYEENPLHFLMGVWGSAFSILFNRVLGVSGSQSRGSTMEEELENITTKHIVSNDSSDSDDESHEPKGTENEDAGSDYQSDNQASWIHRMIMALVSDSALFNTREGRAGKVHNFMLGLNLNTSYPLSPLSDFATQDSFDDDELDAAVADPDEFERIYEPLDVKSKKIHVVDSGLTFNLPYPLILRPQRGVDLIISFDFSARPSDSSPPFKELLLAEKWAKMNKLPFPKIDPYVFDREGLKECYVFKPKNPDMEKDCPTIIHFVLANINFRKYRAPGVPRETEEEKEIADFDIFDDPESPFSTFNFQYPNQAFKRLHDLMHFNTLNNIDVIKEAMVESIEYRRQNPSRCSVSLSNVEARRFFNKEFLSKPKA
In words: Inhibition of human cPLA2 assessed as reduction in hydrolysis of 7-hydroxycoumarinyl-gamma-linolenate or 2-oxo-2H-chromen-[…] (6Z,9Z,12Z)-octadeca-6,9,12-trienoate at 100 uM by fluorometry. Put shortly:
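Purified human cPLA2 (1 μg/mL final) started the reaction with 7-hydroxycoumarinyl-γ-linolenate substrate. Fluorescence (ex 355/em 460 nm) recorded over 84 min. Compound handled as in the 15-LOX assay.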

In experiment [6] the target is T2, Polyunsaturated fatty acid lipoxygenase ALOX15 (Homo sapiens). In words: Activation of 15-LOX in human PMN assessed as 15-HETE production at 6.2 to 40 uM pre-incubated for 15 mins before A23187, Ca2+ and Mg2+ stimulation for 1 hr by LC-MS method. In a few lines: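 PMNs preincubated 15 min at 37 °C with compound or vehicle, then stimulated 1 h at 37 °C with 10 μM A23187 plus 2 mM Ca2+ and 2 mM Mg2+. Reactions stopped with cold methanol. Eicosanoids quantified by LC-MS.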

For experiment [7] the target is unchanged. In words: Activation of 15-LOX in human whole blood assessed as increase in 15-HETE production at 100 uM pre-incubated for 20 mins before stimulation with LPS and A23187 for 120 mins in presence of 2 uM […] inhibitor Zileuton by LC-MS/MS method. In kind it is tissue-based. In a few lines:
as §1

`CN1CCN(CC(=O)N2N=C3/C(=C/c4ccccc4)CCCC3C2c2ccccc2)CC1` (configuration not stated): the AC50 in experiment [1] stood at 6.8 µM. For the same molecule, the Activity in experiment [2] was 33%; in experiment [4] it was less than 5%. For the same molecule, the inhibition in experiment [3] was less than 5%; in experiment [5], 20%. For the same molecule, the result in experiment [6] and in experiment [7] was Active.

The AC50 is the midpoint of the concentration-response curve, whichever way the signal moves. In general, inhibition refers to the percentage by which the read-out fell short of the control.
